# According to ChEMBL document CHEMBL5705889, “Novel mutant-selective EGFR kinase inhibitors against EGFR T790M” (Nature, 2009):
# The source made the active and inactive calls. The rule behind the calls is not given here.
# How the values were obtained:
# [1] = cells; assay type: functional, cell-based; settings: Homo sapiens, NCI-H1819, 72 h
# [2] = cells; assay type: functional, cell-based; settings: Homo sapiens, NCI-H1781, 72 h
# [3] = tested on: BaF3; experiment: cells; assay type: functional, cell-based; settings: Mus musculus, BaF3, 72 h
# [4] = tested on: BaF3; experiment: cells; assay type: functional, cell-based; settings: Mus musculus, BaF3, 72 h; remark: listed apart in the source
# [5] = tested on: BaF3; experiment: cells; assay type: functional, cell-based; settings: Mus musculus, BaF3, 72 h; remark: listed apart in the source
# [6] = tested on: BaF3; experiment: cells; assay type: functional, cell-based; settings: Mus musculus, BaF3, 72 h; remark: listed apart in the source
# [7] = target: RAC-alpha serine/threonine-protein kinase (Homo sapiens) (UniProt P31749); experiment: Inhibition of AKT phosphorylation in human PC9 Gefitinib-resistant (GR) cells at 0.01 to 1 uM incubated for 16 hrs by immunoblot analysis; assay type: cell-based; settings: PC9 Gefitinib-resistant (GR) cell, dose 0.01-1 µM
# Sequence of RAC-alpha serine/threonine-protein kinase (Homo sapiens) (P31749 whole entry): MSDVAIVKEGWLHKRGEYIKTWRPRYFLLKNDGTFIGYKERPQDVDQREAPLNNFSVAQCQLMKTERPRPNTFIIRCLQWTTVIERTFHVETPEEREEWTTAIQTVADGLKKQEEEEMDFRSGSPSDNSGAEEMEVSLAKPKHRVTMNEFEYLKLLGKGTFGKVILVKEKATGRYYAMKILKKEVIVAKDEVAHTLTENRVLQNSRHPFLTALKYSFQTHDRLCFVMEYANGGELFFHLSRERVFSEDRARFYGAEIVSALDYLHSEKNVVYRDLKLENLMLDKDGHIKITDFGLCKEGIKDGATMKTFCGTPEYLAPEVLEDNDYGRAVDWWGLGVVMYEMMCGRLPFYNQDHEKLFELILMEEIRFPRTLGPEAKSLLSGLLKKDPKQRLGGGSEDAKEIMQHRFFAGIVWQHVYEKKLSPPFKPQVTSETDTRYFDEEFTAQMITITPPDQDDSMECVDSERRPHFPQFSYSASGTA
# [8] = target: Epidermal growth factor receptor (Homo sapiens, UniProt P00533); experiment: Inhibition of EGFR phosphorylation in human NCI-H1975 cells at 0.01 to 1 uM incubated for 16 hrs by immunoblot analysis; assay type: cell-based; settings: dose 0.01-1 µM
# [9] = target: ALK tyrosine kinase receptor (Homo sapiens, UniProt Q9UM73); experiment: Binding affinity of ALK (unknown origin) assessed as dissociation constant
# [10] = target: Tyrosine-protein kinase BTK (Homo sapiens, UniProt Q06187); experiment: Binding affinity to BTK (unknown origin) assessed as dissociation constant
# Sequence of Tyrosine-protein kinase BTK (Q06187 whole entry): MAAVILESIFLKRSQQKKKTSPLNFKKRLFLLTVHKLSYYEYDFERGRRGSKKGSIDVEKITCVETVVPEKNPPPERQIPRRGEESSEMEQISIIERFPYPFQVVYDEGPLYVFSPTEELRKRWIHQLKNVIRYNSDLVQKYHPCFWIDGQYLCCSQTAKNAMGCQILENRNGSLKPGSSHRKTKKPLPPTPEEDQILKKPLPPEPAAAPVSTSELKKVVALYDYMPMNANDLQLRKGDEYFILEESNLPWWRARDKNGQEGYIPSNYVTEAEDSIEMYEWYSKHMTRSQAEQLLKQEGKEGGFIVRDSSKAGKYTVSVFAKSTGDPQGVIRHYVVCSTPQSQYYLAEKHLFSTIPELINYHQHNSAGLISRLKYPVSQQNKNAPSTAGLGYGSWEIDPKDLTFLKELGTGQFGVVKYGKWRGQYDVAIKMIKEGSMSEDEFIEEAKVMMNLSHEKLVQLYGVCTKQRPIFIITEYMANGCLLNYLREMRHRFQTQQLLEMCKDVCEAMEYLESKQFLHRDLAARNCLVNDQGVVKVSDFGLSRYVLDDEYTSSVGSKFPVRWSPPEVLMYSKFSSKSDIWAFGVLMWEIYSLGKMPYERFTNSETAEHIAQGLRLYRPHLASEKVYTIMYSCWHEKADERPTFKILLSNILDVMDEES
# [11] = target: Receptor-type tyrosine-protein kinase FLT3 (Homo sapiens, UniProt P36888, D835Y); experiment: Binding affinity to FLT3 D835Y mutant (unknown origin) assessed as dissociation constant
# [12] = target: eIF-2-alpha kinase GCN2 (Homo sapiens, UniProt Q9P2K8); experiment: Binding affinity to GCN2 (unknown origin) assessed as dissociation constant
# [13] = target: Cyclin-G-associated kinase (Homo sapiens, UniProt O14976); experiment: Binding affinity to GAK (unknown origin) assessed as dissociation constant
# Sequence of Cyclin-G-associated kinase (O14976 whole entry): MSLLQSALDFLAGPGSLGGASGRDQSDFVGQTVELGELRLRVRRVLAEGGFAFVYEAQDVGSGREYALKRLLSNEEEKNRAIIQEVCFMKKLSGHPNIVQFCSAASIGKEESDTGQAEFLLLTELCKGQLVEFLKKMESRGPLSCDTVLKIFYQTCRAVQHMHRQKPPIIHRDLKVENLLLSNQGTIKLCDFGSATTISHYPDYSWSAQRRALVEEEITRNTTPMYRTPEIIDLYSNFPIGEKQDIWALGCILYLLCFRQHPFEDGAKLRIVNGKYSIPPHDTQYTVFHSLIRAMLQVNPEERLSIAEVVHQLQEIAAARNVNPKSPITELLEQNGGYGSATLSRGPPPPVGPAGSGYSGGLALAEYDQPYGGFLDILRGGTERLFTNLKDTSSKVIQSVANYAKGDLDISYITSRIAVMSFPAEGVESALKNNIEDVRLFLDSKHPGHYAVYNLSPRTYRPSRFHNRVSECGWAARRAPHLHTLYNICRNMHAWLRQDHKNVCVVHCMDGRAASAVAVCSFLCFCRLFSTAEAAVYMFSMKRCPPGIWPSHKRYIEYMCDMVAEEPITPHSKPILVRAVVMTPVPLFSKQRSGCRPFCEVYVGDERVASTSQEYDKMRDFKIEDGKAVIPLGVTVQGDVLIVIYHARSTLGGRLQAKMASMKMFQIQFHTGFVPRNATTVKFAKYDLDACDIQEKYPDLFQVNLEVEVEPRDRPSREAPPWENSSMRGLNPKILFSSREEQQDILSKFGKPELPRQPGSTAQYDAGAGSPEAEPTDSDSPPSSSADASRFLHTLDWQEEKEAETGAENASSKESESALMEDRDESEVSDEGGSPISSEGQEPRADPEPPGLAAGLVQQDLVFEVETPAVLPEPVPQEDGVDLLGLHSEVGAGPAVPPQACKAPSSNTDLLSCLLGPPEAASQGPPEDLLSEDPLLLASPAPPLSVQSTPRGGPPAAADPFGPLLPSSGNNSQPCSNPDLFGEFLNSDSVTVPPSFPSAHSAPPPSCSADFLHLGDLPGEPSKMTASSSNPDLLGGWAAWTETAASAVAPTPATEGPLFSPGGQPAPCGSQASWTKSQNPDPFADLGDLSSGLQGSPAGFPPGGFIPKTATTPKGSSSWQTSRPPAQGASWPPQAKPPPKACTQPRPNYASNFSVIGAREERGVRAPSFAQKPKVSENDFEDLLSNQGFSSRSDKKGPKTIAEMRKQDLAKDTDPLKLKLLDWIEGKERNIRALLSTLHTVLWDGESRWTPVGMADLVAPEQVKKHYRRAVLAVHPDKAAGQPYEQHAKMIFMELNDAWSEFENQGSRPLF
# [14] = target: Focal adhesion kinase 1 (Homo sapiens, UniProt Q05397); experiment: Binding affinity to FAK (unknown origin) assessed as dissociation constant
# Sequence of Focal adhesion kinase 1 (Q05397 whole entry): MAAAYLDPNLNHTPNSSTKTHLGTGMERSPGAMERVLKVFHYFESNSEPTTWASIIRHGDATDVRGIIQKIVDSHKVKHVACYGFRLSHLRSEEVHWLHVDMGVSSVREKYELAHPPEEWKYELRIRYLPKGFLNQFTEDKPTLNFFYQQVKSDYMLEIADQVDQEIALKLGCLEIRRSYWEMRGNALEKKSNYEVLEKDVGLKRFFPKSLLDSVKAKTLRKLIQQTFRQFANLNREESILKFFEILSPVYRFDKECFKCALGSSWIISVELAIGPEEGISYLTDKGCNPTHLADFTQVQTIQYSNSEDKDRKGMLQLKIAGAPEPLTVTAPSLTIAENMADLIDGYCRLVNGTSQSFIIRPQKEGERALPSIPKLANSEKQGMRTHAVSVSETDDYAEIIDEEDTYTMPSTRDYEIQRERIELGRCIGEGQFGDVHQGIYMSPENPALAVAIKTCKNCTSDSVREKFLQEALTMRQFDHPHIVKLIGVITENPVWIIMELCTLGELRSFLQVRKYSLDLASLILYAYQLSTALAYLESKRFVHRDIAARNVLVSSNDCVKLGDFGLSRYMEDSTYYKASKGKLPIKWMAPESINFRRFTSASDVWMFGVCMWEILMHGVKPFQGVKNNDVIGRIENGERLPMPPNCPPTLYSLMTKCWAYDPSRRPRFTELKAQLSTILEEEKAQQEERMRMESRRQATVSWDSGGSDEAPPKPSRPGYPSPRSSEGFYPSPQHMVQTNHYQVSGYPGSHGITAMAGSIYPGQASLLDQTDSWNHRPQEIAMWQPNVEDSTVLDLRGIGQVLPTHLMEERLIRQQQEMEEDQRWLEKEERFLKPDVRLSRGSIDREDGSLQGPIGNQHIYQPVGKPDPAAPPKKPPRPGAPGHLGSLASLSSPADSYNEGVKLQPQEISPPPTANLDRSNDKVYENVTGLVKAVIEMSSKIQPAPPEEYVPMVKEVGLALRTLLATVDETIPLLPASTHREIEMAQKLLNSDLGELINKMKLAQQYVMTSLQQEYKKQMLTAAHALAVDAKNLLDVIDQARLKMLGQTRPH
# [15] = target: NUAK family SNF1-like kinase 2 (Homo sapiens, UniProt Q9H093); experiment: Binding affinity to SNARK (unknown origin) assessed as dissociation constant
# Sequence of NUAK family SNF1-like kinase 2 (Q9H093 whole entry): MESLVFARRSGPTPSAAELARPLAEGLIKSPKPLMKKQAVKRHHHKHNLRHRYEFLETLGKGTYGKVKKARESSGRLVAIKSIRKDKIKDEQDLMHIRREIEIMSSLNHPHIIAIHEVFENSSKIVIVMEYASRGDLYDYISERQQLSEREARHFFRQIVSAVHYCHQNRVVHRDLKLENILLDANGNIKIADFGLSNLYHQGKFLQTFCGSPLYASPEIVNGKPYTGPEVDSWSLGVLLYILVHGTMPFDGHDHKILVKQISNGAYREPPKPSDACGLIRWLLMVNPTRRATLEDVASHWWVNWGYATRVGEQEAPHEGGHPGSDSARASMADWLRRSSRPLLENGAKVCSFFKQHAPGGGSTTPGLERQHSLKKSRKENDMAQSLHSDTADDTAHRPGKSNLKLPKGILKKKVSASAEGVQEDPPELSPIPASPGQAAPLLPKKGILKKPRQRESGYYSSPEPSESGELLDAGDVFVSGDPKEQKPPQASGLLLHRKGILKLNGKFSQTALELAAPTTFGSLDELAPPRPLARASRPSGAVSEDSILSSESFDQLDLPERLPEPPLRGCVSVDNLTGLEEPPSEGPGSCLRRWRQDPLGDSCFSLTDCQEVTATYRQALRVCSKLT
# [16] = AUC(0 to t) in mouse at 1 mg/kg, iv administered as single dose; assay type: ADME, organism-based; settings: in vivo
# [17] = AUC(0 to infinity) in mouse at 10 mg/kg, po administered as single dose; assay type: ADME, organism-based; settings: in vivo
# [18] = Drug concentration in mouse plasma at 1 mg/kg, iv administered as single dose and measured after 0.08 hrs; assay type: ADME, organism-based
# [19] = Drug concentration in mouse plasma at 1 mg/kg, iv administered as single dose and measured after 2 hrs; assay type: ADME, organism-based
# [20] = Drug concentration in mouse plasma at 10 mg/kg, po administered as single dose and measured after 0.25 hrs; assay type: ADME, organism-based
# [21] = Drug concentration in mouse plasma at 10 mg/kg, po administered as single dose and measured after 2 hrs; assay type: ADME, organism-based
# [22] = Drug concentration in mouse plasma at 10 mg/kg, po administered as single dose and measured after 4 hrs; assay type: ADME, organism-based
# [23] = Drug concentration in mouse plasma at 10 mg/kg, po administered as single dose and measured after 24 hrs; assay type: ADME, organism-based
# [24] = Toxicity in mouse harboring EGFR del E746_A750/T790M mutant assessed as effect on serum creatine level at 25 mg/kg administered via gavage for 2 weeks; assay type: organism-based; settings: in vivo, po, 336 h
# Procedure, shortened: (§1)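 Inducible bitransgenic tumor mice gavaged daily, 25 mg/kg, vehicle NMP (10% 1-methyl-2-pyrrolidinone, 90% PEG-300), compared against vehicle-treated mice; weight, serum creatine and total white blood cell count monitored during the study.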
# [25] = Toxicity in mouse harboring EGFR del E746_A750/T790M mutant assessed as effect on total white blood cell count at 25 mg/kg administered via gavage for 2 weeks; assay type: organism-based; settings: in vivo, po, 336 h
# Procedure, shortened: as §1
# [26] = tested on: Mus musculus; experiment: In vivo inhibition of EGFR phosphorylation in transgenic mouse harboring EGFR del E746_A750/T790M mutant at 2.5 to 25 mg/kg administered as two doses separated by 16 hours by immunoblot analysis; assay type: functional, organism-based; settings: dose 2.5-25 mg/kg
# Procedure, shortened: (§2)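 Transgenic mice gavaged with compound in 10% 1-methyl-2-pyrrolidinone:90% PEG-300 vehicle; phosphorylation assessed in tissue by immunoblotting per standard protocols.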
# [27] = tested on: Mus musculus; experiment: In vivo inhibition of ERK1/2 phosphorylation in transgenic mouse harboring EGFR del E746_A750/T790M mutant at 2.5 to 25 mg/kg administered as two doses separated by 16 hours by immunoblot analysis; assay type: functional, organism-based; settings: dose 2.5-25 mg/kg
# Procedure, shortened: as §2
# [28] = tested on: Mus musculus; experiment: In vivo inhibition of EGFR phosphorylation in transgenic mouse harboring EGFR L858R/T790M mutant at 2.5 to 25 mg/kg administered as two doses separated by 16 hours by immunoblot analysis; assay type: functional, organism-based; settings: dose 2.5-25 mg/kg
# [29] = tested on: Mus musculus; experiment: In vivo inhibition of AKT phosphorylation in transgenic mouse harboring EGFR L858R/T790M mutant at 2.5 to 25 mg/kg administered as two doses separated by 16 hours by immunoblot analysis; assay type: functional, organism-based; settings: dose 2.5-25 mg/kg
# [30] = tested on: Mus musculus; experiment: In vivo antitumor activity in transgenic mouse harboring EGFR delE746_A750/T790M mutant assessed as increase in TUNEL positive cells at 25 mg/kg administered via gavage for 2 weeks by immunohistochemical analysis; assay type: functional, organism-based
# Procedure, shortened: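 Transgenic EGFR T790M mutant mice were given daily gavage at 25mg/kg in 10% 1-methyl-2-pyrrolidinone:90% PEG-300 vehicle, alongside vehicle-alone controls. Tumor tissue was immunostained by standard protocols, and TUNEL-positive and Ki67-positive cells were counted.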
# [31] = tested on: Mus musculus; experiment: Invivo antitumor activity in transgenic mouse harboring EGFR del19/T790M mutant assessed as increase in fibrosis at 25 mg/kg administered via gavage for 2 weeks by H&E staining based analysis; assay type: functional, organism-based
# Procedure, shortened: (§3)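 EGFR-TL (L858R/T790M) or exon19 deletion-T790M (TD) inducible bitransgenic mice dosed by oral gavage daily at 25 mg/kg; vehicle 10% 1-methyl-2-pyrrolidinone:90% PEG-300. Tumors followed by MRI; lung histology by standard protocols.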
# [32] = tested on: Mus musculus; experiment: Invivo antitumor activity in transgenic mouse harboring EGFR L858R/T790M mutant assessed as decrease in cellularity at 25 mg/kg administered via gavage for 2 weeks by H&E staining based analysis; assay type: functional, organism-based
# Procedure, shortened: as §3
# [33] = tested on: BaF3; experiment: Prevention of EGFR T790M mutant development in mouse BaF3 cells harboring L858R mutant assessed as reduction in resistant clones with T790M mutant at 0.001 to 1 uM; assay type: functional, cell-based; settings: dose 0.001-1 µM
# Procedure, shortened: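 Ba/F3 cells with EGFR L858R or delE746_A750 mutagenized with N-ethyl-N-nitrosourea, then expanded in 100 nM or 1 μM inhibitor; resistant clones isolated and characterized for EGFR T790M.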
# [34] = target: Tyrosine-protein kinase Tec (Homo sapiens) (UniProt P42680); experiment: Inhibition of TEC (unknown origin)
# Sequence of Tyrosine-protein kinase Tec (Homo sapiens) (P42680 whole entry, looked up): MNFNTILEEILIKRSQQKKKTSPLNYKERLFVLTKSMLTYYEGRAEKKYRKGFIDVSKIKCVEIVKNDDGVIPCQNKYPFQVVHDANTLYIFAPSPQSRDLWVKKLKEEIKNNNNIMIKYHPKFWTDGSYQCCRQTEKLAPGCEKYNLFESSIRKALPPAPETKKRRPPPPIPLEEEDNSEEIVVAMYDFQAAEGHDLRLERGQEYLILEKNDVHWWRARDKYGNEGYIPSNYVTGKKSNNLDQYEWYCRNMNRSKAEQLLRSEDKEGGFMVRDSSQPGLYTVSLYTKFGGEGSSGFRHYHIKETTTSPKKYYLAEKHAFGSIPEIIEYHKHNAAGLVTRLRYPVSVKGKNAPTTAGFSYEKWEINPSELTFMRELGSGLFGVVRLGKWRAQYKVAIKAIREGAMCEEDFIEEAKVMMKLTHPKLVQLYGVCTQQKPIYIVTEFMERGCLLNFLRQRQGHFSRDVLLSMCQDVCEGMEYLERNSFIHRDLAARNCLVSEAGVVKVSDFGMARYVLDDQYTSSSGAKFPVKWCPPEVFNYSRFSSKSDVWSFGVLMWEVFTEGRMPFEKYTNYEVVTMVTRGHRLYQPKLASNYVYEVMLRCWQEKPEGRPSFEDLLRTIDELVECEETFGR
structure (smiles),measurement,setting,value
C=CC(=O)Nc1cccc(Oc2nc(Nc3ccc(N4CCN(C)CC4)cc3OC)ncc2Cl)c1,IC50,[1],924 nM
same,IC50,[2],1510 nM
same,IC50,[3],> 3300 nM
same,IC50,[4],157 nM
same,IC50,[5],1860 nM
same,IC50,[6],35 nM
same,inhibition,[7],Active
same,inhibition,[8],Active
same,Kd,[9],300 nM
same,Kd,[10],36 nM
same,Kd,[11],33 nM
same,Kd,[12],140 nM
same,Kd,[13],91 nM
same,Kd,[14],78 nM
same,Kd,[15],10 nM
same,AUC(0-t),[16],956 ng·h/mL
same,AUC(0-inf),[17],2400 ng·h/mL
same,concentration at 0.08 h,[18],1130 ng/mL
same,concentration at 2 h,[19],80.4 ng/mL
same,concentration at 0.25 h,[20],429 ng/mL
same,concentration at 2 h,[21],422 ng/mL
same,concentration at 4 h,[22],214 ng/mL
same,concentration at 24 h,[23],0.82 ng/mL
same,Activity,[24],Non-Toxic
same,Activity,[25],Non-Toxic
same,inhibition,[26],Active
same,inhibition,[27],Active
same,inhibition,[28],Active
same,inhibition,[29],Active
same,Activity,[30],Active
same,Activity,[31],Active
same,Activity,[32],Active
same,Activity,[33],Active
same,inhibition,[34],Active
